Test results taken from ChEMBL document CHEMBL3632461 (J Med Chem, 2015).

How the values were obtained:
[1] = Retention time of the compound in sodium phosphate buffer at 10 uM after 60 mins by LC-MS/MS analysis in presence of H2O2; format: physicochemical; conditions: 1 h
[2] = Volume of distribution at steady state in cynomolgus monkey at 1 mg/kg, iv and 3 or 5 mg/kg, po; format: ADME, organism-based, Macaca fascicularis; conditions: in vivo, read-out: Vdss
How it was run: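 Male mice, rats, dogs and cynomolgus monkeys, fasted overnight, fed after dosing. Intravenous dose 1 mg/kg in saline or 12% sulfobutyl ether β-cyclodextrin; oral arm 3 or 5 mg/kg in 0.5% methylcellulose. Steady-state volume derived from plasma concentration−time data; mean ± SD for n = 3, individual values for n = 2.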

[3] = biological target: T1, Cytochrome P450 2B6 (Homo sapiens, UniProt P20813); test: Time-dependent inhibition of CYP2B6 in human liver microsomes; format: ADME
T1 sequence (P20813 whole entry): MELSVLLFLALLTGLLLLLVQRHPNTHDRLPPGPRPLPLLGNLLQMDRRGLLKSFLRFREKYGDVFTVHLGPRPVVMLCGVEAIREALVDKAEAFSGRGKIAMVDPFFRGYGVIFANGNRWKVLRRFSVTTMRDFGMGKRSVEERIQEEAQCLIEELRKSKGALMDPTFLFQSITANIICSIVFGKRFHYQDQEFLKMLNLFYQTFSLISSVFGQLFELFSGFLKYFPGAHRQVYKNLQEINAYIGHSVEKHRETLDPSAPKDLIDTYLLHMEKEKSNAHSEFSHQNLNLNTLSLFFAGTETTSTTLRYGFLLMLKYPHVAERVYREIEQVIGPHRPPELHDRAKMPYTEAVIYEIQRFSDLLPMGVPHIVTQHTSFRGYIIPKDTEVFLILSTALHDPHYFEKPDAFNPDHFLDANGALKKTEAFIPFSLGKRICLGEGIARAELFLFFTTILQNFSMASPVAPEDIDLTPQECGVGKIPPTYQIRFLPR
How it was run: (§1)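 Time- and concentration-dependent CYP inhibition assessed by an IC₅₀ shift assay in human liver microsomes.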

[4] = Tmax in CD-1 mouse at 3 or 5 mg/kg, po; format: ADME, organism-based; conditions: in vivo
How it was run: (§2)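 Male animals (CD-1 mice 25−35 g, cannulated Wistar-Han rats 250 g, beagle dogs 12 kg, cynomolgus monkeys 7 kg), fasted overnight and fed 1.0 or 2.0 h after dosing, water ad libitum. Oral dose 3 or 5 mg/kg in 0.5% methylcellulose. Parameters calculated from plasma concentration−time data; mean ± SD for n = 3, individual values for n = 2.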

[5] = biological target: T2, Cytochrome P450 2D6 (Homo sapiens, UniProt P10635); test: Reversible inhibition of CYP2D6 dextromethorphan O-demethylase activity in human liver microsomes by LC-MS/MS analysis; format: ADME
How it was run: (§3)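 Reversible inhibition of the major CYP enzymes tested in human liver microsomes using established protocols.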

[6] = biological target: T3, Cytochrome P450 1A2 (Homo sapiens, UniProt P05177); test: Time-dependent inhibition of CYP1A2 in human liver microsomes; format: ADME; how it was run: as §1
T3 sequence (P05177 whole entry): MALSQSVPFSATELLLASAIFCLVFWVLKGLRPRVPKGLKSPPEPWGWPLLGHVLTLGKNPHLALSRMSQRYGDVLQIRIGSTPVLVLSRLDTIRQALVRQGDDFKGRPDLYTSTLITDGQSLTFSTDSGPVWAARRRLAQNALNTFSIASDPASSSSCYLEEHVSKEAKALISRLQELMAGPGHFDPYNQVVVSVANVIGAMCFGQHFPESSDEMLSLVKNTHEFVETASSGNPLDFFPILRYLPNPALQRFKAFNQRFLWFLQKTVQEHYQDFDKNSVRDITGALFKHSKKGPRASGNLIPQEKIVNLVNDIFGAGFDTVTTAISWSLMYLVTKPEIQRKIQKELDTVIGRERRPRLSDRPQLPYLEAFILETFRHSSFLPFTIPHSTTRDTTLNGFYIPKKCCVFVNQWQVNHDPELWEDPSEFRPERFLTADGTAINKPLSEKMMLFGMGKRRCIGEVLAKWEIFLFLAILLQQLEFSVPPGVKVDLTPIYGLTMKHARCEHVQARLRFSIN

[7] = biological target: T2, Cytochrome P450 2D6; test: Time-dependent inhibition of CYP2D6 in human liver microsomes; format: ADME; how it was run: as §1
[8] = biological target: Cytochrome P450 3A4 (Homo sapiens, UniProt P08684); test: Reversible inhibition of CYP3A4 in human liver microsomes by LC-MS/MS analysis; format: ADME; how it was run: as §3
[9] = Tmax in cynomolgus monkey at 3 or 5 mg/kg, po; format: ADME, organism-based, Macaca fascicularis; conditions: in vivo; how it was run: as §2
[10] = Elimination half life in CD-1 mouse at 1 mg/kg, iv and 3 or 5 mg/kg, po; format: ADME, organism-based; conditions: in vivo
How it was run: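 Male CD-1 mice (25−35 g), cannulated Wistar-Han rats (250 g), beagle dogs (12 kg) and cynomolgus monkeys (7 kg), fasted overnight and fed 1.0 or 2.0 h after dosing. iv 1 mg/kg in saline or 12% sulfobutyl ether β-cyclodextrin; po 3 or 5 mg/kg in 0.5% methylcellulose. Parameters calculated from plasma concentration−time data; mean ± SD for n = 3, individual values for n = 2.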

[11] = biological target: T4, Cytochrome P450 2C8 (Homo sapiens, UniProt P10632); test: Time-dependent inhibition of CYP2C8 in human liver microsomes; format: ADME; how it was run: as §1
T4 sequence (P10632 whole entry): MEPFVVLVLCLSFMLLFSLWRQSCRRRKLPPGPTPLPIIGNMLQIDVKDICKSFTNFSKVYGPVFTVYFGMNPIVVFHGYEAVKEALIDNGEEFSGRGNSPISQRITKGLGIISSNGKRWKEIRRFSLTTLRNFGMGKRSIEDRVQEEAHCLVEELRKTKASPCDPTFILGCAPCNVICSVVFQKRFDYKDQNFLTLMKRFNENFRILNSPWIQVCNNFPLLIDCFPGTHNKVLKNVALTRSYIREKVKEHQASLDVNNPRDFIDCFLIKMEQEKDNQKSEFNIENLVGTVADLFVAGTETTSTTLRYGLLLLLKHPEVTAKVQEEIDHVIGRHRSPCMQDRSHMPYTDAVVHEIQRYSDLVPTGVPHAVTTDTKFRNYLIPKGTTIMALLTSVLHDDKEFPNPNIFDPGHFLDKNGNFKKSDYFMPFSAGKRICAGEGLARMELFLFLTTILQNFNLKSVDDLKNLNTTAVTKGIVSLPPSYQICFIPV

[12] = Drug excretion in Wistar rat urine at 1 mg/kg, iv; format: ADME, organism-based; conditions: read-out: Drug excretion
How it was run: (§4)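 Male animals (beagle dogs 12 kg, Wistar-Han rats 250 g, cynomolgus monkeys 7 kg), fasted overnight and fed 1.0 or 2.0 h after dosing, water ad libitum. Dosed iv at 1 mg/kg in saline or 12% sulfobutyl ether β-cyclodextrin. Fraction of the iv dose excreted unchanged in urine.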

[13] = biological target: T1, Cytochrome P450 2B6; test: Reversible inhibition of CYP2B6 bupropion hydroxylase activity in human liver microsomes by LC-MS/MS analysis; format: ADME; how it was run: as §3
[14] = system: Hepatocyte; test: Metabolic stability in cryopreserved human hepatocytes assessed as GSH adduct formation; format: ADME, cell-based
How it was run: (§5)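 Incubation in NADPH-supplemented human liver microsomes or cryopreserved human hepatocytes, examined for glutathione adduct formation.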

[15] = Drug excretion in cynomolgus monkey urine at 1 mg/kg, iv; format: ADME, organism-based, Macaca fascicularis; conditions: read-out: Drug excretion; how it was run: as §4
[16] = system: Liver microsome; test: Metabolic stability in NADPH-supplemented human liver microsomes assessed as GSH adduct formation; format: ADME; how it was run: as §5

T2 sequence (P10635 whole entry): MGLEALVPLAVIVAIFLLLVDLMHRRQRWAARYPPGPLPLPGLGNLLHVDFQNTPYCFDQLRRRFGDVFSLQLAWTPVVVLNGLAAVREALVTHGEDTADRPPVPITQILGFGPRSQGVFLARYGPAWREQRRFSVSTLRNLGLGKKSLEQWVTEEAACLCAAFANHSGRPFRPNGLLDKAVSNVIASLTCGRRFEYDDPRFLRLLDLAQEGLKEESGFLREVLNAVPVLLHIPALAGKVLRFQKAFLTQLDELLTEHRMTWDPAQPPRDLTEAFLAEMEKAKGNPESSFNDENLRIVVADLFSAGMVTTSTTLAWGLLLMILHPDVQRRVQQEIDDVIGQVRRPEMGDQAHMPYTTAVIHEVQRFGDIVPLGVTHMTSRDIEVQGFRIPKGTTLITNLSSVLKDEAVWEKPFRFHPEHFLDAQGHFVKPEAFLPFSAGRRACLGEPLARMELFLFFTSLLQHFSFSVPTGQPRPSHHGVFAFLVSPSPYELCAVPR
Sequence of Cytochrome P450 3A4 (P08684 whole entry): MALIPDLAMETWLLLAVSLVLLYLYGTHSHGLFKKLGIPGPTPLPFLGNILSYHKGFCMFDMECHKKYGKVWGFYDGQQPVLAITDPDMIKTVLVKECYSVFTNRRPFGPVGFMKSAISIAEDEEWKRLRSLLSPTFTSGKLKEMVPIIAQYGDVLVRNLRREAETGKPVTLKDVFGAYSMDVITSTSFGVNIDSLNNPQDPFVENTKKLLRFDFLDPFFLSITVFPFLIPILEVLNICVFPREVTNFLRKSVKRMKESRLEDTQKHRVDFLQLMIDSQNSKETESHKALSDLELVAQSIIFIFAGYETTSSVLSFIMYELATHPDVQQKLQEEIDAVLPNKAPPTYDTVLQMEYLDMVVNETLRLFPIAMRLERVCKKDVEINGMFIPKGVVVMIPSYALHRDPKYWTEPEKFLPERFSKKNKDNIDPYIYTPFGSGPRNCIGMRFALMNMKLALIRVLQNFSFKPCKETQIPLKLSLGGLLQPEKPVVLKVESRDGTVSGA

Compound | Retention_time [1] | Vd [2] | IC50 [3] | Tmax [4] | IC50 [5] | IC50 [6] | IC50 [7] | IC50 [8] | Tmax [9] | half-life [10] | IC50 [11] | dose excreted [12] | IC50 [13] | Stability [14] | dose excreted [15] | Stability [16]
COc1ccc(-c2cc(=O)[nH]c(=S)n2CCO)c(OC)c1 | 17.49 min |  |  |  |  |  |  |  |  |  |  |  |  |  |  | 
COc1ccc(Cl)cc1-c1cc(=O)[nH]c(=S)n1CC(N)=O [PF-06282999] |  | 1.09 L/kg | > 100 µM | 1 h | > 100 µM | > 100 µM | > 100 µM | > 100 µM | 1.5 h | 1.36 h | > 100 µM | 26% | > 100 µM | Stable | 26% | Stable
